Published values collected from several papers.
Lines come from different studies, so protocols differ.
Cell line: MCF7
Read-out: cell growth or viability

COCO[C@@H]1[C@H]2OC(C)(C)O[C@H]2[C@H](O[C@H]2C[C@H]3OC(C)(C)OC[C@]34[C@@H]3[C@@H](CC[C@]4(O)C2)[C@@]2(O)CC[C@H](CO)[C@@]2(C)C[C@H]3OCOC)O[C@H]1C — IC50 (resazurin; 72 h): > 100 µM
COC1(C2CSC(=O)N2)CC2CC(CCC(C)C=CC=CCCC(C)=CC(=O)O2)O1 (centres unmarked) — IC50 (MTT; 72 h): 10.2 µM
O=C(Oc1ccc(Cl)cc1)[c-]1cccc1.[Fe+2].c1cc[cH-]c1 — IC50 (MTT; 72 h): 33 µM
CO[C@]1([C@@H]2CSC(=O)N2C2CCCC2)C[C@H]2C[C@@H](CC[C@H](C)/C=C\C=C\CC/C(C)=C\C(=O)O2)O1 — IC50 (MTT; 72 h): 5.3 µM
O=C(Oc1ccc(I)cc1)[c-]1cccc1.[Fe+2].c1cc[cH-]c1 — IC50 (MTT; 72 h): 256 µM
CO[C@]1([C@@H]2CSC(=O)N2Cc2ccccc2)C[C@H]2C[C@@H](CC[C@H](C)/C=C\C=C\CC/C(C)=C\C(=O)O2)O1 — IC50 (MTT; 72 h): 0.78 µM
O=C(O)CCCc1ccc(N(CCCl)CCCl)cc1 — IC50 (CCK-8; 48 h): 38.5 µM
O=C1[O][Pt]2([NH][C@@H]3CCCC[C@H]3[NH]2)[O]C1=O — IC50 (MTT; 96 h): 2.6 µM
C/C1=C/C(=O)O[C@@H]2C[C@@H](CC[C@H](C)/C=C\C=C\CC1)O[C@@](O)([C@@H]1CSC(=O)N1CO)C2 — IC50 (MTT; 72 h): 0.12 µM
COc1c2ccoc2cc2oc(=O)ccc12 — IC50 (WST-1; 48 h): 34.5 µM
C[C@]12C[C@@H](O)[C@H]3[C@@H](CC[C@]4(O)C[C@@H](O)C[C@@H](O)[C@]34CO)[C@@]1(O)CC[C@@H]2c1cn(Cc2ccccc2)nn1 — IC50 (resazurin; 72 h): > 100 µM
C=C(C)C(=O)O[C@H]1CC2=C[C@@H](C/C(C)=C/[C@H]3OC(=O)C(=C)[C@H]13)OC2=O — IC50 (MTT; 24 h): 2.3 µM
CC1c2c(c3ccccc3oc2=O)Oc2ncn(N)c(=N)c21 (centres unmarked) — IC50 (MTT; 72 h): > 75 µM
C/C1=C/C(=O)O[C@@H]2C[C@@H](CC[C@H](C)/C=C\C=C\CC1)O[C@@](O)([C@@H]1CSC(=O)N1Cc1ccccc1)C2 — IC50 (MTT; 72 h): 0.63 µM
COc1ccc(/C=C\c2cc(OC)c(OC)c(OC)c2)cc1 — IC50 (SRB; 48 h): 0.0048 µM
COc1c2c(cc3c1OCO3)[C@]13C=C[C@H](OC)C[C@@H]1[N@](C2)C[C@H]3OC(=O)c1ccoc1 — IC50 (WST-1): > 10 µM
N.N.[Cl][Pt][Cl] — IC50 (MTT; 48 h): 14.2 µM
C/C1=C/C(=O)O[C@@H]2C[C@@H](CC[C@H](C)/C=C\C=C\CC1)O[C@@](OCCc1ccccc1)([C@@H]1CSC(=O)N1)C2 — IC50 (MTT; 72 h): 0.1 µM
COc1cc2c3c(n(CCCN4CCOCC4)c(=O)c2cc1OC)-c1cc2c(cc1C3=O)OCO2 — IC50 (72 h): 0.288 µg/mL
O=c1ccc2cc3ccoc3cc2o1 — IC50 (WST-1; 48 h): 32.4 µM
